Test results as given in ChEMBL document CHEMBL1125310, “(R)-2-(3-mercapto-2(S)-methyl-1-oxo-propoxy)-3-(methylthio)propanoic acid, the first ultra-short-acting angiotensin converting enzyme inhibitor” (J Med Chem, 1992).

How the values were obtained:
[1] = biological target: T1, Angiotensin-converting enzyme (Oryctolagus cuniculus) (UniProt P12822); assay: Inhibitory activity towards purified rabbit lung angiotensin I converting enzyme
T1 sequence (whole entry): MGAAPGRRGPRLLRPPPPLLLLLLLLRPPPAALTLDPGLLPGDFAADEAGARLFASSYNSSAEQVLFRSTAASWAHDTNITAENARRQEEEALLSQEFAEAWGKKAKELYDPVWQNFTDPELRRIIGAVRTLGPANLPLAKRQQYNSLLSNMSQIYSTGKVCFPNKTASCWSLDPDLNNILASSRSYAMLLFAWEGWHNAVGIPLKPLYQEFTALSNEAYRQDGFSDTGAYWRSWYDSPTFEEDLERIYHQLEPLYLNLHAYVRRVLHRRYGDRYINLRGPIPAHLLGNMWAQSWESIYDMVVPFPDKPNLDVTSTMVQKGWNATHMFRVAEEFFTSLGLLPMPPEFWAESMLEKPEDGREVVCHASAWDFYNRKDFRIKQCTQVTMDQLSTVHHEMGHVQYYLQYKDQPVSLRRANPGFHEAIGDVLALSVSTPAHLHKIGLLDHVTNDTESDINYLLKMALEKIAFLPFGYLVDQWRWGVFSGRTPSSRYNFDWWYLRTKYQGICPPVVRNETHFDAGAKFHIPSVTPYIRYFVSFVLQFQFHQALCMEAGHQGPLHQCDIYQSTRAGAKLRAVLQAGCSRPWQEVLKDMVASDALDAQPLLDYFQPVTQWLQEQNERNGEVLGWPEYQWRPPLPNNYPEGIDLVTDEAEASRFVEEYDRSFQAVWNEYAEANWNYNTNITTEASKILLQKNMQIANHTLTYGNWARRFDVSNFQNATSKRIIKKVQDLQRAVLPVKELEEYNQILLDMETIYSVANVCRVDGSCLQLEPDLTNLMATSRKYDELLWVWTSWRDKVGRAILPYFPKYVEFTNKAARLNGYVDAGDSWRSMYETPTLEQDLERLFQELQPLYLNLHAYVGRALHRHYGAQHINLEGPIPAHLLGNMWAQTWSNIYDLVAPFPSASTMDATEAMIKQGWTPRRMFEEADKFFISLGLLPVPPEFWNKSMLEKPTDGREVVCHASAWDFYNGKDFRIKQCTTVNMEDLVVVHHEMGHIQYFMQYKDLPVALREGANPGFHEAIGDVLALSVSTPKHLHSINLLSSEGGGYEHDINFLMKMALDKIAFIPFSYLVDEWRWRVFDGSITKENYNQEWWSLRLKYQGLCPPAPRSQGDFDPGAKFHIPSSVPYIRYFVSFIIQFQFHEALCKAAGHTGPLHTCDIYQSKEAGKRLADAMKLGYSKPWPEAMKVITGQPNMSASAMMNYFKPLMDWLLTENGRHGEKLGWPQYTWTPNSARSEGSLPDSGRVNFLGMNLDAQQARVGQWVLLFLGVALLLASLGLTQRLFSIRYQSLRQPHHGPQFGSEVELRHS
In short: (§1)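 Purified rabbit lung ACE was used, following a published method with two changes: Zn2+ (20 μM) was added to the purified enzyme, and the substrate was radiolabeled. The read-out was inhibition of enzyme activity.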

[2] = Half-life (hydrolysis) in human blood; type: ADME
[3] = biological target: T1, Angiotensin-converting enzyme (Oryctolagus cuniculus); assay: Inhibitory activity towards purified rabbit lung Angiotensin I converting enzyme; in short: as §1
[4] = biological target: T1, Angiotensin-converting enzyme (Oryctolagus cuniculus); assay: Inhibitory activity towards purified rabbit lung angiotensin I converting enzyme; no inhibition at 10 e-5 M
[5] = biological target: T1, Angiotensin-converting enzyme (Oryctolagus cuniculus); assay: Inhibitory activity towards purified rabbit lung angiotensin I converting enzyme at 10 e-4 M

IC50 [1] [nM]	half-life [2] [min]	IC50 [3] [nM]	further results	SMILES
2.8	20	–	–	CC(C)SC[C@H](OC(=O)[C@H](C)CS)C(=O)O
5.7	14	–	–	CSC[C@H](OC(=O)[C@H](C)CS)C(=O)O
–	27	1.8	–	C[C@H](CS)C(=O)O[C@@H](CSC1CCCC1)C(=O)O
123	53	–	–	C[C@H](CS)C(=O)OCC(=O)O
–	23	10.6	–	C[C@H](CS)C(=O)O[C@@H](Cc1ccccc1)C(=O)O
–	> 60	84.7	–	C[C@H](CS)C(=O)N[C@@H](Cc1ccccc1)C(=O)O
2	37	–	–	CCC(CC)SC[C@H](OC(=O)[C@H](C)CS)C(=O)O
–	–	–	inhibition [4]: no inhibition at 10 e-5 M	CSC[C@H](O)C(=O)O
–	–	–	inhibition [5]: 30%	C[C@H](CS)C(=O)O
–	> 60	3.2	–	C[C@H](CS)C(=O)O[C@@H](CSCc1ccccc1)C(=O)O
–	–	2.7	–	C[C@H](CS)C(=O)N1CCC[C@H]1C(=O)O
